High-throughput results from PubChem BioAssay.
Shown are actives, neighbours in structure and some others; about 2.6% of the full set was active somewhere.
NadD inh: inhibitors of S. aureus NadD, primary screen, biochemical, colorimetric, uHTS | Nicotinate-nucleotide adenylyltransferase NadD (Staphylococcus aureus N315) | purified NadD enzyme, colorimetric absorbance read-out | inhibition, % at 20 µM | 0.78% of 360,000 active; in the data active = inhibition above about 26%
rCAG RNA binder: binders of r(CAG) RNA repeats, primary screen, biochemical, fluorescence; r(CAG) RNA repeat, TO-PRO-1 dye displacement fluorescence; inhibition, % at 3 µM; 1.3% of 370,000 active; AID 651821, 2012;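 active = inhibition above the plate cutoff, the mean of all test compounds on that plate plus 3 SD, cut at about 35% in these data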;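 note: 0% = DMSO alone and 100% = 100 µM mitoxantrone as full dye displacement; higher means more dye released from RNA so lower well fluorescence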
Scp-1 inhibitor: Scp-1 phosphatase inhibitors, primary screen, biochemical, colorimetric, uHTS. Carboxy-terminal domain RNA polymerase II polypeptide A small phosphatase 1 (Homo …. Recombinant Scp1, phosphopeptide, malachite green phosphate absorbance. inhibition, % at 20 µM. 0.88% of 340,000 active;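 active = inhibition above about 50% at 20 µM, limit read from the data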;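 note: plate controls were DMSO wells with enzyme for no effect and wells lacking enzyme for full effect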
Target sequence (Q9GZU7 76-261 limits assumed): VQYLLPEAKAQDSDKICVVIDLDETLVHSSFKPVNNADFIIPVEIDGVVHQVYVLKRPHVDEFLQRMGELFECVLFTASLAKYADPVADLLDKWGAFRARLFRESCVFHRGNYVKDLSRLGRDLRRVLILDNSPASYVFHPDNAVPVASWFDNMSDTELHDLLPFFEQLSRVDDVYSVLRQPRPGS
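Test system: SCP-1 phosphatase catalytic domain, residues 76-261; measured by: colorimetric phosphate reagent with accelerator and stabiliser, absorbance at 630 nm; timing: enzyme reaction 45 min at room temperature, colour 5 min, stabilisation 30 min; also added: Phosphorylated 17-residue peptide substrate; compound dosing: one concentration, 20 µM, with 1.0% DMSO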
LMPTP inh: LMPTP phosphatase inhibitors, primary screen, biochemical, fluorescence intensity, uHTS; inhibition, % at 20 µM; 0.22% of 360,000 active; recombinant LMPTP-A, OMFP fluorogenic substrate; Low molecular weight phosphotyrosine protein phosphatase (Homo sapiens), P24666;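 active = compounds that cut the enzyme signal by at least half of the control window in the single-dose screen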;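 note: plate controls were DMSO wells with enzyme plus substrate for no effect and substrate without enzyme for full effect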
Target sequence (P24666 whole entry, looked up): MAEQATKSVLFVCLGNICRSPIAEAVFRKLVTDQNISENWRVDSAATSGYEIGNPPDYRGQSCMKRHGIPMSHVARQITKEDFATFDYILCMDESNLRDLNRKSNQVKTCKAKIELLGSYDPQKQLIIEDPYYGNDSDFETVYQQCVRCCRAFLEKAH
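Assay system: LMPTP-A enzyme. Input: 0.625 nM LMPTP-A final. Probe or stimulus: 400 µM OMFP. Compound dosing: single 20 µM dose. Schedule: 50 min dark incubation at room temperature. Detection: fluorescence intensity of OMFP turnover product. Read-out: percent inhibition versus substrate-only and uninhibited controls. Benchmarks: no-enzyme low control, uninhibited high control.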
STEP inh: STEP phosphatase inhibitors, primary screen, biochemical, fluorescence intensity, uHTS; recombinant STEP, OMFP fluorogenic substrate; inhibition, % at 20 µM; 0.25% of 360,000 active;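 active = inhibition at 20 µM, scaled per plate between control wells, above about 37%, limit read from the data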;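 note: 0% = DMSO with enzyme and substrate and 100% = substrate only without enzyme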
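Also added – OMFP at 25 µM · Test system – STEP tyrosine phosphatase · Technique – FITC-channel fluorescence of OMFP product · Schedule – 20 min at room temperature, dark · Evaluation – control-normalized % inhibition with plate pattern correction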
rCAG binder conf: small molecules binding CAG repeat RNA – biochemical, fluorescence, confirmation | inhibition, % at 3 µM | shares compounds with rCAG RNA binder | 70% of 4,300 active | r(CAG) RNA repeat, TO-PRO-1 dye displacement fluorescence;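 active = inhibition above a per-plate cutoff, the mean inhibition of sample wells plus 3 SD, cut at about 35% in these data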;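 note: loss of TO-PRO-1 fluorescence as compound displaces dye from 1x1 AA loop RNA; 0% = DMSO only wells and 100% = 100 µM mitoxantrone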
DNA CAG counter: displacement of TO-PRO-1 from CAG DNA duplex, counter-screen for rCAG RNA repeat binder project, biochemical, fluorescence, TO-PRO-1 dye, d(CAG) DNA oligo; shares compounds with rCAG RNA binder; d(CAG) DNA oligo TO-PRO-1 dye displacement; inhibition, % at 3 µM; 94% of 4,300 active;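 active = inhibition above its plate's cutoff, the mean test-well inhibition plus 3 SD, cut at about 4.8% in these data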;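 note: 0% = DNA dye mix with DMSO and 100% = 100 µM mitoxantrone; hits displace the dye from DNA and so lower well fluorescence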
* hit, by the source's call.

`CCc1nc2nc(C)c(NS(=O)(=O)c3ccc(C4CCCCC4)cc3)c(=O)n2[nH]1` gave NadD inh 1, rCAG RNA binder 49*, Scp-1 inhibitor 2, LMPTP inh -1, STEP inh 3, rCAG binder conf 44* and DNA CAG counter 14*.
CCCCOc1ccc(NC(=O)Nc2nnc(C)s2)cc1 was read as NadD inh -1, rCAG RNA binder 37*, Scp-1 inhibitor -4, LMPTP inh 1, STEP inh 0, rCAG binder conf 10 and DNA CAG counter 8.2*.
COc1ccc(S(=O)(=O)NCC(=O)N2CCN(c3ccccn3)CC2)c(OC)c1 was read as rCAG RNA binder -1.
Cc1ccc([N+](=O)[O-])cc1S(=O)(=O)Nc1cccc(S(=O)(=O)Nc2ccccc2C(=O)O)c1 was read as NadD inh -4, rCAG RNA binder 46*, Scp-1 inhibitor 7, LMPTP inh 0, STEP inh 0, rCAG binder conf 38* and DNA CAG counter 9.3*.
Screening COc1cc(/C=C2\SC(=S)N(NS(=O)(=O)c3ccccc3)C2=O)cc(OC)c1OC returned NadD inh -1, rCAG RNA binder 65*, Scp-1 inhibitor -2, LMPTP inh 0, STEP inh 2, rCAG binder conf 65* and DNA CAG counter 27*.
`NC(=O)COc1ccccc1/C=C1/SC(=O)N(CC(=O)N2CCc3ccccc3C2)C1=O` gave NadD inh 5, rCAG RNA binder 4, Scp-1 inhibitor -11, LMPTP inh -1 and STEP inh 1.
COC(=O)[C@H](C(C)C)N1CCc2nnn(CC3CCCCC3)c2-c2cc(F)ccc2S1(=O)=O was read as rCAG RNA binder 0.
For CCOc1cc(/C=N\NC(=O)c2ccc(NC(=O)CC)cc2)ccc1OC(=O)c1ccccc1 the results were NadD inh 2, rCAG RNA binder 0, Scp-1 inhibitor -6, LMPTP inh -3 and STEP inh -1.
`CC(=O)NS(=O)(=O)c1ccc(NC(=O)c2cccc(S(=O)(=O)N3CCc4ccccc43)c2)cc1` gave NadD inh -5, rCAG RNA binder 42*, Scp-1 inhibitor 4, LMPTP inh 0, STEP inh 7, rCAG binder conf 40* and DNA CAG counter 13*.
`COc1ccc(/C=C/C(=O)Nc2ccc(S(=O)(=O)Nc3onc(C)c3C)cc2)cc1OC` gave NadD inh -7, rCAG RNA binder 39*, Scp-1 inhibitor -4, LMPTP inh 0, STEP inh 0, rCAG binder conf 38* and DNA CAG counter 11*.
For Nc1c(SCCC(=O)O)ccc2c1C(=O)c1ccccc1C2=O the results were NadD inh -2, rCAG RNA binder 37*, Scp-1 inhibitor -10, LMPTP inh 8, STEP inh 11, rCAG binder conf 15 and DNA CAG counter 2.
For CC(=O)Oc1cc(C)c(Cl)c2c(OC(C)=O)cc(C(C)=O)c(O)c12 the results were rCAG RNA binder 40*, rCAG binder conf 21 and DNA CAG counter 6.8*.
CN1CCN(c2nc3ccccc3nc2NS(=O)(=O)c2ccc(Br)cc2)CC1 was read as NadD inh 7, rCAG RNA binder 22, Scp-1 inhibitor 5, LMPTP inh -1 and STEP inh -5.
For Cc1[nH]n(-c2ccccc2)c(=O)c1C(c1cccc([N+](=O)[O-])c1O)c1c(C)[nH]n(-c2ccccc2)c1=O the results were NadD inh 24, rCAG RNA binder 79*, Scp-1 inhibitor 16, LMPTP inh 3, STEP inh -4, rCAG binder conf 46* and DNA CAG counter 13*.
